ChEMBL document CHEMBL5678801, “A benzothiophene inhibitor of mitogen-activated protein kinase-activated protein kinase 2 inhibits tumor necrosis factor alpha production and has oral anti-inflammatory efficacy in acute and chronic models of inflammation” (J Pharmacol Exp Ther, 2010)

How the values were obtained:
[1] = Inhibition of recombinant 6 his tagged N/C-terminal MSK1 (367 to 802 residues)/MSK2 (351 to 772 residues) (unknown origin) expressed in baculovirus infected Sf9 insect cells using KKKALSRQLSVAA as substrate incubated for 1 hr followed by substrate addition in presence of ATP; set-up: species or system Homo sapiens
Method in brief: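 MAPKAP family kinases were activated by p38α (1:50 molar, 250 μM ATP, 1 h, 30°C). Assays ran in 20 mM HEPES pH 7.5, 10 mM MgCl2, 1 mM DTT, 0.01% BSA, 0.0005% Tween-20, at MgATP fixed at each enzyme's Km(app). The 33P-labelled product peptide was separated by ion exchange. Duplicate experiments. MSK1 (367-802) and MSK2 (351-772) were N-terminal 6xHis constructs from Sf9 cells.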

[2] = Antiinflammatory activity in human Whole blood cell assessed as inhibition of LPS induced TNF alpha production preincubated for 1 hr followed by LPS stimulation and measured after 16 hrs by MSD analysis; type: functional, cell-based
[3] = Cytotoxicity against human Whole blood cell assessed as reduction in cell viability at upto 20 uM; type: toxicity, cell-based
[4] = Antiinflammatory activity in human PBMC cells assessed as inhibition of LPS induced IL-6 production preincubated for 1 hr followed by LPS stimulation and measured after 16 hrs by MSD analysis; type: functional, cell-based
Method in brief: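 Human PBMCs were pretreated with compound for 1 h (<1% DMSO final), then stimulated with LPS 100 ng/ml at 37°C. Cytokines in culture media were read by MSD 4-plex: TNFα at 4 h; IL-1β, IL-6 and IL-8 at 16 h. Data are means ±S.E.M. of two independent experiments in duplicate, three donors. IC50 by 4-parameter nonlinear regression.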

[5] = target: MAP kinase-activated protein kinase 2 (Homo sapiens, UniProt P49137); assay: Binding affinity to recombinant N-terminal truncated MK2 (45 to 371 residues) (unknown origin) expressed in Escherichia coli assessed as dissociation constant measured after 15 mins by surface plasmon resonance spectroscopy analysis
MAP kinase-activated protein kinase 2, sequence (P49137 whole entry, the tested form may be a part): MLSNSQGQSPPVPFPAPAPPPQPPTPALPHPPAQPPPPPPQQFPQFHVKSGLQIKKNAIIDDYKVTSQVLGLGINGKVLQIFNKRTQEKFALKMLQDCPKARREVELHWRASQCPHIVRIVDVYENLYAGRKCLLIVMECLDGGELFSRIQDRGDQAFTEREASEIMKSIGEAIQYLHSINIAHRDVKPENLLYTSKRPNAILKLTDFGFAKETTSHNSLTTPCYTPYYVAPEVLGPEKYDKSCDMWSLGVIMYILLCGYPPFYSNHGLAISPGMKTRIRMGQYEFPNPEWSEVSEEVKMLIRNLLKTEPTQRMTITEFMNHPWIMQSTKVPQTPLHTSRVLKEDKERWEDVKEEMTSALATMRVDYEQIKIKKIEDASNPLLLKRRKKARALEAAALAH
Method in brief: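 SPR on biotinylated MK2 captured on a streptavidin-coated CM5 chip, at 25°C. Running buffer was 10 mM HEPES, 150 mM NaCl, 0.005% P20, flowing at 60 μl/min. Compound at 1-100 nM was injected for 4 min, then dissociation was followed for 15 min. Real-time binding kinetics were recorded.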

[6] = Clearance in Sprague-Dawley rat plasma at 1 mg/kg measured upto 24 hrs by LC-MS/MS analysis; type: ADME, organism-based
Method in brief: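 Male Sprague-Dawley rats (275-300 g), carotid-catheterized and acclimated overnight. Dosing was i.v. at 1 mpk (n=2) in 70% saline/20% PEG-400/10% ethanol, or oral at 3 mpk (n=3) as a suspension in 0.5% HPMC/Tween. Plasma drug was measured by LC-MS/MS. Cmax and Tmax were read from individual profiles. t½ came from the terminal log-linear slope and AUC by the linear trapezoidal rule. CL = dose/AUC0-∞, Vdss = CL×MRT, F = dose-normalized AUC po/iv.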

[7] = AUC in chronic SCW-induced arthritis Lewis rat model plasma at ED50 concentration; type: ADME, cell-free
Method in brief: (§1)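 Female Lewis rats (125-140 g) received a single i.p. streptococcal cell wall injection. Animals showing the acute phase were pooled, 4-8 per group over three experiments. Dosing was oral gavage b.i.d., days 10-21, in methylcellulose-Tween-20 vehicle. Hind paw volume was read by displacement plethysmometer on day 21, as % inhibition of swelling. Plasma was sampled up to 11 h after the last dose, 3 rats per dose. ED values came from fitted curves.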

[8] = Cmax in chronic SCW-induced arthritis Lewis rat model plasma at ED80 concentration; type: ADME, cell-free; method in brief: as §1
[9] = Cmax in chronic SCW-induced arthritis Lewis rat model plasma at ED50 concentration; type: ADME, cell-free; method in brief: as §1

IC50 [2]: 1380 nM
IC50 [4]: 1400 nM
Kd [5]: 5.9 nM
clearance [6]: 10.3 mL/min/kg
AUC [7]: 34 µM·h
Cmax [8]: 28 µM
Cmax [9]: 11 µM
SMILES: Cc1ccc(-c2ccc3c(ccc4sc5c(c43)NC[C@@H](C)NC5=O)n2)cn1
IC50 [1]: > 1000 nM
Activity [3]: Non-Toxic
